Results published in ChEMBL document CHEMBL4014307, “Diindolylmethane Derivatives: Potent Agonists of the Immunostimulatory Orphan G Protein-Coupled Receptor GPR84” (J Med Chem, 2017).
Calls of active or inactive are those of the source.

Columns and labels:
[1] = target: Free fatty acid receptor 1 (Homo sapiens, UniProt O14842); experiment: Agonist activity at Gq protein coupled human FFAR1 expressed in human 1321N1 cells assessed as induction of intracellular calcium level at 10 uM measured at 1.2 secs time interval by Fluo-4-AM dye based fluorescence assay; assay type: functional, cell-based
Method in brief: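 1321N1 astrocytoma cells retrovirally expressing human FFAR1, 50,000 per well, loaded 60 min at rt in dark with 3 µM Fluo-4-AM and 0.06 % Pluronic F-127 in HBSS. Compounds at 10 µM final; antagonist mode uses 30 min preincubation before TUG-424 (final 1 µM). Fluorescence at 520 nm (excitation 485 nm), 90 reads at 1.2 s intervals. Normalized to TUG-424 at 10 µM (agonist) or 1 µM (antagonist).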

[2] = target: T1, G-protein coupled receptor 84 (Homo sapiens, UniProt Q9NQS5); experiment: Agonist activity at human GPR84 expressed in CHO cells assessed as beta-arrestin recruitment at 10 uM after 90 mins by beta-galactosidase complementation assay relative to embelin; assay type: cell-based
Method in brief: (§1)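 CHO cells co-expressing human GPR84–β-galactosidase fragment and β-arrestin–complementary fragment, 20,000 per well. Compounds in DMSO (final ≤1 %) added for 90 min, then detection reagent for 60 min at rt; luminescence read. Three to five independent experiments in duplicate.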

[3] = Stability of the compound in 1 mM sodium hydroxide solution at 100 uM at pH 11 up to 24 hrs by HPLC-MS analysis; assay type: physicochemical; details: buffer, pH 11, 24 h
Method in brief: (§2)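 Stock (2.5 mM in methanol/acetonitrile 1:1) diluted to 100 µM final in water, 0.01 % aqueous ammonia (pH 9), 1 mM NaOH (pH 11), or artificial gastric acid (pepsin, NaCl, HCl; pH 1.2). Incubated at 37 °C up to 24 h, sampled at intervals. Analysed by LC-ESI-MS on C18 at 25 °C with water/2 mM ammonium acetate–acetonitrile gradient.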

[4] = Stability of the compound in water at 100 uM up to 24 hrs by HPLC-MS analysis; assay type: physicochemical; details: buffer; method in brief: as §2
[5] = target: T2, Free fatty acid receptor 4 (Homo sapiens) (UniProt Q5NUL3); experiment: Agonist activity at human FFAR4 expressed in CHO cells assessed as beta-arrestin recruitment at 10 uM after 90 mins by beta-galactosidase complementation assay; assay type: cell-based
T2 sequence (whole entry): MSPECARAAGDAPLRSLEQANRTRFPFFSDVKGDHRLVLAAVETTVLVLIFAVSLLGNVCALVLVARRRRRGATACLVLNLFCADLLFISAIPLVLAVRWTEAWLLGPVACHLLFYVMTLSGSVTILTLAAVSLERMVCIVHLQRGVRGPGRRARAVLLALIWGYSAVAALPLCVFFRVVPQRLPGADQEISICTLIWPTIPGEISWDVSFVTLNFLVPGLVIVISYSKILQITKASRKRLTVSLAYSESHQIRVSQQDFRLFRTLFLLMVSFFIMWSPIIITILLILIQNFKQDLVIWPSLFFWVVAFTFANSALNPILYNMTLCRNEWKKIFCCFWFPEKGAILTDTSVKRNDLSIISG
Method in brief: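 Human FFAR4 in CHO β-galactosidase complementation cells, 30,000 per well, serum-free F12 ~4 h before assay; final DMSO 1 %, compounds 10 µM. Agonist mode: 90 min with agonist, then detection 60 min rt dark; luminescence. 3–4 experiments in duplicate.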

[6] = Stability of the compound in 0.01% ammonia solution at 100 uM at pH 9 up to 24 hrs by HPLC-MS analysis; assay type: physicochemical; details: buffer, pH 9, 24 h; method in brief: as §2
[7] = target: T1, G-protein coupled receptor 84; experiment: Agonist activity at Gi coupled human GPR84 expressed in CHO cells assessed as inhibition of forskolin-induced cAMP accumulation at 10 uM after 15 mins in presence of [3H]-cAMP by radiometric assay relative to decanoic acid; assay type: functional, cell-based
Method in brief: (§3)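 Forskolin (10 µM) added with or without test compound for 15 min. Cells lysed in hot (90 °C) EDTA/Triton X-100 solution. cAMP measured radiometrically with bovine adrenal binding protein and [³H]cAMP, expressed as % of forskolin-alone response.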

[8] = Stability of the compound in pH 1.2 artificial gastric fluid containing HCl, NaCl and pepsin at 100 uM up to 24 hrs by HPLC-MS analysis; method in brief: as §2
[9] = target: T1, G-protein coupled receptor 84; experiment: Agonist activity at human GPR84 expressed in CHO cells assessed as beta-arrestin recruitment after 90 mins by beta-galactosidase complementation assay; assay type: cell-based; method in brief: as §1
[10] = target: T1, G-protein coupled receptor 84; experiment: Agonist activity at Gi coupled human GPR84 expressed in CHO cells assessed as inhibition of forskolin-induced cAMP accumulation after 15 mins in presence of [3H]-cAMP by radiometric assay; assay type: functional, cell-based; method in brief: as §3
[11] = target: T2, Free fatty acid receptor 4 (Homo sapiens); experiment: Antagonist activity at human FFAR4 expressed in CHO cells assessed as inhibition of TUG-89-induced beta-arrestin recruitment at 10 uM preincubated for 30 mins followed by TUG-89 addition measured after 90 mins by beta-galactosidase complementation assay; assay type: cell-based
[12] = target: T1, G-protein coupled receptor 84; experiment: Ratio of EC50 for human GPR84 expressed in CHO cells assessed as beta-arrestin recruitment to EC50 for Gi coupled human GPR84 expressed in CHO cells assessed as inhibition of forskolin-induced cAMP accumulation; assay type: functional, cell-based
[13] = Stability of the compound in pH 1.2 artificial gastric fluid containing HCl, NaCl and pepsin assessed as parent compound remaining at 100 uM after 4 hrs by HPLC-MS analysis; method in brief: as §2
[14] = target: G-protein coupled receptor 35 (Homo sapiens) (UniProt Q9HC97); experiment: Agonist activity at human GPR35 at 10 uM
[15] = target: T3, Aryl hydrocarbon receptor (Homo sapiens, UniProt P35869); experiment: Activation of AhR in human HepG2 cells assessed as induction of CYP1A1 mRNA expression at 20 uM after 18 hrs by RT-PCR method; assay type: ADME, cell-based
T3 sequence (P35869 whole entry): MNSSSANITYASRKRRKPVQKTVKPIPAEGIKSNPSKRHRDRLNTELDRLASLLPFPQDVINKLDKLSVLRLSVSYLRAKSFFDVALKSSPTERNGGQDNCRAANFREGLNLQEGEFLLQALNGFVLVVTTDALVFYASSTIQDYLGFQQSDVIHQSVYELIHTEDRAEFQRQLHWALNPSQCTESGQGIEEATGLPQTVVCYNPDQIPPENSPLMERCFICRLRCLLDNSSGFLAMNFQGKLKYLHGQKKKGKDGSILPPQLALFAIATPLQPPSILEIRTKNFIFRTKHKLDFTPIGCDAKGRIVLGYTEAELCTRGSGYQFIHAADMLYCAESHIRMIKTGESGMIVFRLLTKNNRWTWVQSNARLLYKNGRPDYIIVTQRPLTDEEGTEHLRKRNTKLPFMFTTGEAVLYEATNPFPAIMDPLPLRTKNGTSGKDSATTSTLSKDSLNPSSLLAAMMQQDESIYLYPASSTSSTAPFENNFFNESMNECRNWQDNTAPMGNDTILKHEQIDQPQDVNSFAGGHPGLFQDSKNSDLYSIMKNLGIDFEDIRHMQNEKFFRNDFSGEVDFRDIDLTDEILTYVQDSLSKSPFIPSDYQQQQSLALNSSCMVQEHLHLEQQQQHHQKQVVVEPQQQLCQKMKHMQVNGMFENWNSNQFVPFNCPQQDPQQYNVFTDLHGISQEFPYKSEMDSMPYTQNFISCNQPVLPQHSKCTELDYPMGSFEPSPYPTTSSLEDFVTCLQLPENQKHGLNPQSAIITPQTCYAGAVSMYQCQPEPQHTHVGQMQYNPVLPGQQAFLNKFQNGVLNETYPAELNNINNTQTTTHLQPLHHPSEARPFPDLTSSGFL
Method in brief: (§4)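 HepG2 cells (3x10^5 cells/ml) stimulated 18 h with 5 µM or 20 µM test compound or left untreated; 3-methylcholanthrene (10 µM) as positive control. RNA extracted for read-out; three independent experiments.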

[16] = system: CHO; experiment: Effect on forskolin-induced cAMP accumulation in CHO cells preincubated for 5 mins followed by forskolin addition measured after 15 mins in presence of [3H]-cAMP by radiometric assay; assay type: ADME, cell-based, Cricetulus griseus; details: chinese hamster, 0.25 h
Method in brief: as §3, with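 “CHO cells stably expressing human GPR84, or the parent non-transfected CHO line, incubated in HBSS (pH 7.4) at 37 °C with RO-20-1724 (final 40 µM). Forskolin” for “Forskolin”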

[17] = target: T3, Aryl hydrocarbon receptor; experiment: Activation of AhR in human HepG2 cells assessed as induction of CYP1A1 mRNA expression at 10 uM after 18 hrs by RT-PCR method; assay type: ADME, cell-based
Method in brief: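 HepG2 cells seeded at 3x10^5 cells/ml were exposed to compound for 18 h alongside untreated cells and a 3-methylcholanthrene (10 µM) positive control. Total RNA was then extracted for transcript measurement. Three independent experiments were run.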

[18] = target: T1, G-protein coupled receptor 84; experiment: Agonist activity at Gi coupled human GPR84 expressed in CHO cells assessed as inhibition of forskolin-induced cAMP accumulation up to 100 uM preincubated for 5 mins followed by forskolin addition measured after 15 mins in presence of [3H]-cAMP by radiometric assay; assay type: functional, cell-based
Method in brief: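 Concentration-response in CHO-hGPR84 cells. Compound preincubated 5 min, then forskolin 10 µM added for a further 15 min. Maximal forskolin-induced cAMP without agonist set as 100 %. […] Mean ± SEM of 3 independent experiments in duplicate.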

[19] = target: T1, G-protein coupled receptor 84; experiment: Antagonist activity at Gi coupled human GPR84 expressed in CHO cells assessed as inhibition of decanoic acid-induced receptor activation at 10 uM; assay type: cell-based
[20] = target: T1, G-protein coupled receptor 84; experiment: Positive allosteric modulation of Gi coupled human GPR84 expressed in CHO cells assessed as potentiation of decanoic acid-induced inhibition of forskolin-induced cAMP accumulation by measuring increase in fold shift in decanoic acid EC50 at 0.1 to 30 uM after 15 mins in presence of [3H]-cAMP by radiometric assay; assay type: functional, cell-based
[21] = target: T3, Aryl hydrocarbon receptor; experiment: Activation of AhR in human HepG2 cells assessed as induction of CYP1A1 mRNA expression at 5 to 20 uM after 18 hrs by RT-PCR method; assay type: ADME, cell-based; method in brief: as §4
[22] = target: T3, Aryl hydrocarbon receptor; experiment: Activation of AhR in human HepG2 cells assessed as induction of CYP1A1 mRNA expression after 18 hrs by RT-PCR method; assay type: ADME, cell-based; method in brief: as §4
[23] = Stability of the compound in pH 1.2 artificial gastric fluid containing HCl, NaCl and pepsin assessed as parent compound remaining at 100 uM after 1 hr by HPLC-MS analysis; method in brief: as §2
[24] = Stability of the compound in pH 1.2 artificial gastric fluid containing HCl, NaCl and pepsin assessed as parent compound remaining at 100 uM after 2 hrs by HPLC-MS analysis; method in brief: as §2

T1 sequence (Q9NQS5 whole entry, the tested form may be a part): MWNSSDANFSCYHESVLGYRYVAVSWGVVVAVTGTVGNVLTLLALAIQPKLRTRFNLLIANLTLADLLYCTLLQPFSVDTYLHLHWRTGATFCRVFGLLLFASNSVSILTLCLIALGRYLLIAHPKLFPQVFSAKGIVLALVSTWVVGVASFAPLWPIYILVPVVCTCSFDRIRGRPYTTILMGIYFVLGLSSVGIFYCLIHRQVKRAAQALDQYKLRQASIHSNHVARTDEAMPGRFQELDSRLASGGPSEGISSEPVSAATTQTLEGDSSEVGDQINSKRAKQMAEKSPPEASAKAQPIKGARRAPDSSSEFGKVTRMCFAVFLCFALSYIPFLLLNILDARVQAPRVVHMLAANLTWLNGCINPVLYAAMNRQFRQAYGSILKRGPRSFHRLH
G-protein coupled receptor 35 (Homo sapiens), sequence (Q9HC97 whole entry): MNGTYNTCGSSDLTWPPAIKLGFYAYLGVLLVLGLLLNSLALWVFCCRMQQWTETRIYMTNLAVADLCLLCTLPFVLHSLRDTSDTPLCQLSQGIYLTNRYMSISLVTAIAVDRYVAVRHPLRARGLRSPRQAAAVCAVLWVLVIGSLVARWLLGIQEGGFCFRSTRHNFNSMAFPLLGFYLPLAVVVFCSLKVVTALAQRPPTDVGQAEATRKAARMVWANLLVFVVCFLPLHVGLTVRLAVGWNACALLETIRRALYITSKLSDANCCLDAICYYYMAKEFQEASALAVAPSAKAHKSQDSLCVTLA
Free fatty acid receptor 1, sequence (O14842 whole entry): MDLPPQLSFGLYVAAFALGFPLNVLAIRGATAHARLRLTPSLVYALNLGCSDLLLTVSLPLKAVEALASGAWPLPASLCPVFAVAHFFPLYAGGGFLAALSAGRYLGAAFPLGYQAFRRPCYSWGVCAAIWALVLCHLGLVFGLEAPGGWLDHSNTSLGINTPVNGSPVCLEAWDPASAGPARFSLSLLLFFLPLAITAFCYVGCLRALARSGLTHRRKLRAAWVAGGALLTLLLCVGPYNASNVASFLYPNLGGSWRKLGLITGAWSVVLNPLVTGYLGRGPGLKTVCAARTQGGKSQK

Compound | Activity [1] | Emax [2] | Stability [3] | Stability [4] | Activity [5] | Stability [6] | Emax [7] | EC50 [9] | EC50 [10] | inhibition [11] | Activity [14] | inhibition [10] | Stability [13] | Activity [16] | also measured
Fc1cccc2c(Cc3c[nH]c4c(F)cccc34)c[nH]c12 | inactive | 99% | Stable | Stable | inactive | Stable | 129% | 6.07 µM | 0.113 µM | inactive |  |  |  |  | Stability [8]: Stable
Fc1ccc2[nH]cc(Cc3c[nH]c4ccc(F)cc34)c2c1 | inactive | 125% | Stable | Stable | inactive | Stable | 117% | 4.33 µM | 0.08 µM | inactive | inactive | Dose-dependent effect | 57% | Non-Toxic | Ratio EC50 [12]: 54; Activity [15]: Not Active
Cc1ccc2cc3c(ccc4ccccc43)c3c2c1CC3 [3-METHYLCHOLANTHRENE] |  |  |  |  |  |  |  |  |  |  |  |  |  |  | Activity [17]: Active; inhibition [18]: inactive
Fc1cc(F)c2[nH]cc(Cc3c[nH]c4c(F)cc(F)cc34)c2c1 | inactive | 385% |  |  | inactive |  | 131% |  |  | inactive | inactive | Dose-dependent effect |  | Non-Toxic | Activity [21]: Not Active

Further lines, with some results ahead:

Activity [1] | Emax [2] | Stability [3] | Stability [4] | Activity [5] | Stability [6] | Emax [7] | EC50 [9] | EC50 [10] | inhibition [11] | Activity [14] | inhibition [10] | Compound | Stability [13] | Activity [16] | also measured
inactive | 67% |  |  | inactive |  | -24% | 2.97 µM | > 10 µM | inactive | inactive |  | CCC(c1c[nH]c2ccccc12)c1c[nH]c2ccccc12 |  |  | inhibition [19]: inactive; Activity [20]: inactive
inactive | 60% | Stable | Stable | inactive | Stable | 125% |  |  | inactive | inactive | Dose-dependent effect | c1ccc2c(Cc3c[nH]c4ccccc34)c[nH]c2c1 [ARUNDINE] | 35% | Non-Toxic | Activity [22]: Dose-dependent effect; Stability [23]: 63%; fold change (FC) [7]: 29; Stability [24]: 49%
